What was measured:
[1] = target: T1, Gonadotropin-releasing hormone receptor (Homo sapiens, UniProt P30968); assay: Antagonist activity at human GnRH receptor expressed in CHO-K1 cells assessed as inhibition of LHRH-induced response preincubated for 20 mins followed by LHRH addition and measured after 60 mins by TR-FRET assay; type: cell-based
T1 sequence (P30968 whole entry): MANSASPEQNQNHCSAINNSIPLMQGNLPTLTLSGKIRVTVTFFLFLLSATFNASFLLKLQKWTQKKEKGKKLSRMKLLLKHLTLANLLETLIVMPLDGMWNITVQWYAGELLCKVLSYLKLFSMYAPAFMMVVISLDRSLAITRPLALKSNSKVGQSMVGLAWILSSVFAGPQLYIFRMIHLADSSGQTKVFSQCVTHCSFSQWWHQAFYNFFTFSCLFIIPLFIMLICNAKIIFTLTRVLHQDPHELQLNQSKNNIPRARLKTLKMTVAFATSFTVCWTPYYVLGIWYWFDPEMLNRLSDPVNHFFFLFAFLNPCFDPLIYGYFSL

[2] = target: T1, Gonadotropin-releasing hormone receptor; assay: Antagonist activity at human GnRH receptor expressed in CHO-K1 cells assessed as inhibition of buserelin-induced response preincubated for 20 mins followed by buserelin addition and measured after 60 mins by TR-FRET assay; type: cell-based
[3] = target: T2, Gonadotropin-releasing hormone receptor (Rattus norvegicus, UniProt P30969); assay: Antagonist activity at rat GnRH receptor expressed in CHO-K1 cells assessed as inhibition of LHRH-induced response preincubated for 20 mins followed by LHRH addition and measured after 60 mins by TR-FRET assay; type: cell-based
T2 sequence (P30969 whole entry): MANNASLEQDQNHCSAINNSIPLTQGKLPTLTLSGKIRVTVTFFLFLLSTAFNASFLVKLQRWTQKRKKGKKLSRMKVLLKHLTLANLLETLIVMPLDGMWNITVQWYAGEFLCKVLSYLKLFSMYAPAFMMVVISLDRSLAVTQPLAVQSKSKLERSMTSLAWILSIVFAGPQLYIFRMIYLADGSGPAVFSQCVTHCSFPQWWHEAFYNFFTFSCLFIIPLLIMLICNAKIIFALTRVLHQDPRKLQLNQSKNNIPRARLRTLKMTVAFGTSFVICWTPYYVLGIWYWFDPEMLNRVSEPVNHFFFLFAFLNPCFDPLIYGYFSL
Outline: (§1)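 Frozen rat-receptor cells: thawed, seeded overnight in serum-containing Ham's F12, Accutase-harvested, resuspended in serum-free medium with IP1-d2, 1 h at 37 °C. 1.0 × 10^4 cells/well, 20 min compound preincubation at rt, then 1× EC80 LHRH or buserelin in HEPES stimulation buffer pH 7.4 for 60 min at 37 °C. Tb-anti-IP1 lysis (1:38), HTRF read 60 min later.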

[4] = target: T2, Gonadotropin-releasing hormone receptor; assay: Antagonist activity at rat GnRH receptor expressed in CHO-K1 cells assessed as inhibition of buserelin-induced response preincubated for 20 mins followed by buserelin addition and measured after 60 mins by TR-FRET assay; type: cell-based; outline: as §1
[5] = Lipophilicity, log D of the compound in pH 7.5 MeCN/H2O solution by reversed-phase HPLC analysis; type: physicochemical
Outline: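 Indirect reversed-phase HPLC at pH 7.5, calibrated with n-alkan-2-ones C3–C16. Compounds applied as 0.67 mM DMSO stocks in MeCN/H2O (1:1).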

[6] = Intrinsic clearance in Han Wistar rat hepatocytes at 1 uM measured up to 90 mins by LC/MS/MS analysis; type: ADME, cell-based, Hepatocyte; details: for CLint scaled at 1 µM: Han Wistar, read-out: CLH (converted)
[7] = Clearance in Wistar rat at 0.5 mg/kg, iv by LC-MS/MS analysis; type: ADME, organism-based; details: in vivo
[8] = Oral bioavailability in Wistar rat at 2 mg/kg by LC-MS/MS analysis; type: ADME, organism-based; details: in vivo

| SMILES | IC50 [1] [nM] | IC50 [2] [nM] | also measured |
| --- | --- | --- | --- |
| CC(=O)N1CCC2(CC1)CN(S(=O)(=O)c1ccc(F)cc1)c1ccc(C(=O)NCc3ccccc3Cl)cc12 | 420 | 1770 |  |
| COc1ccc(S(=O)(=O)N2c3ccc(C(=O)NCc4ccccc4Cl)cc3C(C)(C)C2C)cc1 (racemic) | 365 | 6620 | IC50 [3]: 1420 nM; IC50 [4]: 4870 nM |
| O=C(NCc1ccc(C(F)(F)F)cn1)c1ccc2c(c1)C1(CCS(=O)(=O)CC1)C(C1CC1)N2S(=O)(=O)c1ccc(F)cc1 (racemic) | 159 | 415 |  |
| CC(=O)N1CCC2(CC1)c1cc(NC(=O)c3cccc(F)c3)ccc1N(S(=O)(=O)c1ccc(F)cc1)C2C1CC1 (racemic) | 10 | 18 |  |
| CC(=O)N1CCC2(CC1)c1cc(C(=O)NCc3ccccc3Cl)ccc1N(C(=O)c1ccc(F)cc1)C2C (racemic) | 18000 | > 20000 |  |
| CC(=O)N1CCC2(CC1)c1cc(C(=O)NCc3ccccc3Cl)ccc1N(Cc1ccc(F)cc1)C2C (racemic) | 12800 | 18200 |  |
| CC(=O)N1CCC2(CC1)c1cc(C(=O)NCc3ccccc3Cl)ccc1N(S(=O)(=O)c1ccc(C(F)(F)F)cc1)C2C (racemic) | > 20000 | 13800 |  |
| CC(=O)N1CCC2(CC1)c1cc(C(=O)NCc3ccccc3Cl)ccc1N(S(C)(=O)=O)C2C (racemic) | 10100 | 18100 |  |
| O=C(NCc1ncccc1Cl)c1ccc2c(c1)C1(CCS(=O)(=O)CC1)C(C1CC1)N2S(=O)(=O)c1ccc(F)cc1 (racemic) | 90 | 222 |  |
| CC(=O)N1CCC2(CC1)c1cc(NC(=O)c3cccnc3)ccc1N(S(=O)(=O)c1ccc(F)cc1)C2C1CC1 (racemic) | 34 | 68 |  |
| CC(=O)N1CCC2(CC1)c1cc(C(=O)NCc3ccccc3Cl)ccc1N(S(=O)(=O)c1ccc(F)cc1)C2C (racemic) | 87 | 90 | chromatographic logD [5]: 3.25 |
| CC(=O)N1CCC2(CC1)c1cc(C(=O)NCc3ccccc3)ccc1N(S(=O)(=O)c1ccc(F)cc1)C2C1CC1 (racemic) | 208 | 553 |  |
| CC1N(S(=O)(=O)c2ccccc2)c2ccc(C(=O)NCc3ccccc3Cl)cc2C1(C)C (racemic) | 3060 | 1410 | IC50 [4]: 4840 nM |
| O=C(NCc1ccccn1)c1ccc2c(c1)C1(CCS(=O)(=O)CC1)C(C1CC1)N2S(=O)(=O)c1ccc(F)cc1 (racemic) | 245 | 921 |  |
| CC(=O)N1CCC2(CC1)c1cc(C(=O)NC3(c4ccccc4Cl)CC3)ccc1N(S(=O)(=O)c1ccc(F)cc1)C2C1CC1 (racemic) | 162 | 1050 |  |
| CC(=O)N1CCC2(CC1)c1cc(C(=O)NCc3ccccc3Cl)ccc1N(S(=O)(=O)c1ccc(F)cc1)C2CCO (racemic) | 584 | 1150 |  |
| CC(=O)N1CCC2(CC1)c1cc(C(=O)NCc3ccccc3Cl)ccc1N(S(=O)(=O)c1cccnc1)C2C (racemic) | 139 | 269 |  |
| O=C(NCc1ncc(C(F)(F)F)cc1F)c1ccc2c(c1)C1(CCS(=O)(=O)CC1)C(C1CC1)N2S(=O)(=O)c1ccc(F)cc1 (racemic) | 84 | 246 |  |
| O=C(NCc1ncc(C(F)(F)F)cc1Cl)c1ccc2c(c1)C1(CCS(=O)(=O)CC1)C(C1CC1)N2S(=O)(=O)c1ccc(F)cc1 (stereo in doubt) |  | 2430 |  |
| COc1ccc(S(=O)(=O)N2c3ccc(C(=O)NCc4ccccc4Cl)cc3C(C)(C)C2C)cc1 (stereo in doubt; 1a) | 570 | 1500 | IC50 [3]: 730 nM; CLint scaled at 1 µM [6]: 51.7 mL/min/kg; IC50 [4]: 1100 nM; chromatographic logD [5]: 3.8 |
| COc1ccc(S(=O)(=O)N2c3ccc(C(=O)NCc4ccccc4Cl)cc3C(C)(C)C2C)cc1 (stereo in doubt; form 1) | 568 | 1530 | IC50 [3]: 726 nM; IC50 [4]: 1110 nM |
| COc1ccc(S(=O)(=O)N2c3ccc(C(=O)NCc4ccccc4Cl)cc3C3(CCN(C(C)=O)CC3)C2C)cc1 (stereo in doubt; form 1) | ≥ 20000 | ≥ 20000 | IC50 [3]: ≥ 20000 nM |
| CC(=O)N1CCC2(CC1)c1cc(C(=O)NCc3ccccc3Cl)ccc1N(S(=O)(=O)c1ccc(F)cc1)C2C (stereo in doubt; form 1) | > 20000 | > 20000 |  |
| COc1ccc(S(=O)(=O)N2c3ccc(C(=O)NCc4ccccc4Cl)cc3C(C)(C)C2C)cc1 (stereo in doubt; form 2) | ≥ 20000 | ≥ 20000 | IC50 [3]: ≥ 20000 nM; IC50 [4]: ≥ 20000 nM |

Further compounds by falling IC50 [1], results first:

| IC50 [1] [nM] | IC50 [2] [nM] | SMILES | also measured |
| --- | --- | --- | --- |
| 78 | 228 | O=C(Nc1ccc2c(c1)C1(CCC(O)(C(F)(F)F)CC1)C(C1CC1)N2S(=O)(=O)c1ccc(F)cc1)c1cccnc1 (stereo unspecified) |  |
| 65 | 144 | O=C(NCc1ncc(F)cc1Cl)c1ccc2c(c1)C1(CCS(=O)(=O)CC1)C(C1CC1)N2S(=O)(=O)c1ccc(F)cc1 (racemic) |  |
| 56 | 92 | CC(=O)N1CCC2(CC1)c1cc(C(=O)NC3(c4ccc(Cl)cc4)CC3)ccc1N(S(=O)(=O)c1ccc(F)cc1)C2C1CC1 (racemic) |  |
| 53.5 | 35 | CC(=O)N1CCC2(CC1)c1cc(C(=O)NCc3ncccc3Cl)ccc1N(S(=O)(=O)c1ccc(F)cc1)C2C (single isomer, unassigned) | CLint scaled at 1 µM [6]: 11.7 mL/min/kg; clearance ([7]; Wistar): 28.3 mL/min/kg; bioavailability [8]: 18% |
| 53 | 131 | CC(=O)N1CCC2(CC1)c1cc(C(=O)NCc3ccccc3Cl)ccc1N(S(=O)(=O)c1ccccc1)C2C (racemic) |  |
| 53 | 140 | CC1N(S(=O)(=O)c2ccc(F)cc2)c2ccc(NC(=O)c3cccnc3)cc2C12CCOCC2 (racemic) |  |
| 48 | 132 | O=C(Nc1ccc2c(c1)C1(CCSCC1)C(C1CC1)N2S(=O)(=O)c1ccc(F)cc1)c1cccnc1 (racemic) |  |
| 38 | 77 | CC(=O)N1CCC2(CC1)c1cc(C(=O)NCc3ccc(F)cc3Cl)ccc1N(S(=O)(=O)c1ccc(F)cc1)C2C1CC1 (racemic) |  |
| 32 | 58.5 | N=S1(=O)CCC2(CC1)c1cc(NC(=O)c3cccnc3)ccc1N(S(=O)(=O)c1ccc(F)cc1)C2C1CC1 (stereo in doubt; form 1) |  |
| 26 | 61 | O=C(Nc1ccc2c(c1)C1(CCC(O)CC1)C(C1CC1)N2S(=O)(=O)c1ccc(F)cc1)c1cccnc1 (stereo unspecified) |  |
| 24 | 47 | CC(=O)N1CCC2(CC1)c1cc(C(=O)NCc3ccccc3Cl)ccc1N(S(=O)(=O)c1ccc(F)cc1)C2C1CC1 (racemic) |  |
| 21 |  | CC(=O)N1CCC2(CC1)c1cc(C(=O)NCc3ccccc3Cl)ccc1N(S(=O)(=O)c1ccc(F)cc1)C2C (stereo in doubt; form 2) |  |
| 20 | 45 | O=C(Nc1ccc2c(c1)C1(CCS(=O)(=O)CC1)C(C1CC1)N2S(=O)(=O)c1ccc(F)cc1)c1cccnc1 (stereo unspecified) |  |
| 20 | 44 | O=C(NCc1ncc(C(F)(F)F)cc1Cl)c1ccc2c(c1)C1(CCS(=O)(=O)CC1)C(C1CC1)N2S(=O)(=O)c1ccc(F)cc1 (racemic) |  |
| 18 | 36 | O=C(Nc1ccc2c(c1)C1(CC[S+]([O-])CC1)C(C1CC1)N2S(=O)(=O)c1ccc(F)cc1)c1cccnc1 (stereo unspecified) |  |
| 15 | 28 | COc1ccc(S(=O)(=O)N2c3ccc(C(=O)NCc4ccccc4Cl)cc3C3(CCN(C(C)=O)CC3)C2C)cc1 (stereo in doubt; form 3) | CLH ([6]; 1.5 h, 1 µM): 20 mL/min/kg; CL ([7]; 0.5 mg/kg): 31.7 mL/min/kg; bioavailability [8]: 1.3% |
| 13 | 26 | N=S1(=O)CCC2(CC1)c1cc(NC(=O)c3cccnc3)ccc1N(S(=O)(=O)c1ccc(F)cc1)C2C1CC1 (stereo in doubt; form 2) |  |
| 10 | 22 | C=CCC1N(S(=O)(=O)c2ccc(F)cc2)c2ccc(C(=O)NCc3ccccc3Cl)cc2C12CCN(C(C)=O)CC2 (racemic) |  |

Source: ChEMBL document CHEMBL4673248, “Discovery and Characterization of BAY 1214784, an Orally Available Spiroindoline Derivative Acting as a Potent and Selective Antagonist of the Human Gonadotropin-Releasing Hormone Receptor as Proven in a First-In-Human Study in Postmenopausal Women” (J Med Chem, 2020)
